# ABCB1 block – blocks JC-1 efflux by human ABCB1 transporter; CCRF-Adr cells, flow cytometry; inhibition, % at 6.6 µM; actives 0.067% (n = 190,000); AID 1326; in the data active = inhibition above about 40%;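 note: 0% = vehicle and 100% = reference inhibitor; higher value means more JC-1 retained so stronger ABCB1 efflux block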
# ABCG2 block – inhibitors of human ABCG2 transporter, ABCB1 counter-screen. IgMXP3 cells, JC-1 efflux, flow cytometry. AID 1325. actives 0.1% (n = 190,000). inhibition, % at 6.6 µM;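 active = inhibition above 80%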;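 note: 0% = DMSO and 100% = nicardipine control wells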
#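 Test system: ABCG2 IgMXP3 and barcoded ABCB1 CCRF-Adr cell mix; Schedule: cells with compound and JC-1, 10 min at 25 °C, rotating, no wash; Technique: flow cytometry of retained JC-1 fluorescence; Measure: % inhibition of efflux relative to nicardipine and DMSO; Controls: nicardipine high and DMSO low controls.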
# Diaphorase act – activates diaphorase or chemically reduces, flagging diaphorase assay artifacts; Diaphorase/resazurin coupled assay, resorufin fluorescence, 16 min; active compounds read high; 1 = vehicle wells, 0 = NADH-free wells; activation factor at 20 µM; actives 0.005% (n = 190,000); AID 1229;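 active = diaphorase activity raised at least twofold by the compound at 20 µM; inactive = activation factor below 2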
#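 Material: purified diaphorase enzyme from Clostridium kluyveri; Also added: 0.114 mM NADH and 0.1 mM resazurin, final amounts; Doses: single compound dose of 20 µM, 1% DMSO final; Times: 16 min enzyme reaction, ambient temperature; Detection: resorufin fluorescence, excitation 544 nm, emission 590 nm; Measure: increased resorufin signal from activators or reducing compounds.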
# Diaphorase inh – inhibits diaphorase or chemically oxidizes, flagging diaphorase assay artifacts; inhibition, % at 20 µM; diaphorase resazurin-to-resorufin fluorescence, NADH, 16 min; bacterial (C. kluyveri) enzyme, not human; actives 0.69% (n = 190,000);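 active = primary screen inhibition at 20 µM above a set limit, cut at about 50% in these data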;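 note: plate controls were DMSO with full reaction for no effect and wells lacking NADH for full effect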
#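 Test system: bacterial diaphorase enzyme (C. kluyveri); Quantity: 0.14 U/mL diaphorase, enzyme working solution; Times: reaction incubation of 16 min at room temperature; Measured by: fluorescence of resorufin formed from resazurin, Ex 544/Em 590 nm; Benchmarks: positive control minus NADH, DMSO neutral control.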
# NCF1 inh – blocks human p47phox regulatory protein of NADPH oxidases. actives 0.53% (n = 220,000). p47phox/p22phox peptide binding, fluorescence polarization, 2 h. P14598. inhibition, % at 24.7 µM;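 active = inhibition above about 30%, limit read from the data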;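 note: 0% = p47phox with labelled peptide and 100% = labelled peptide alone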
# HMGR II inh – blocks class II HMG-CoA reductase of Enterococcus faecalis | inhibition, % at 10 µM | AID 1066 | actives 0.41% (n = 190,000) | purified E. faecalis HMGR, NADPH absorbance 340 nm kinetic;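 active = inhibition above a set limit, the median over all tested compounds plus 3 SD, cut at about 9.5% in these data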;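 note: enzyme runs in reverse so mevalonate oxidation gives rising NADPH absorbance; 0% = complete reaction with DMSO and 100% = background rate lacking mevalonate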
# ABCB1 confirm – inhibits human ABCB1 efflux, confirmed at single point; shares compounds with ABCG2 block; actives 7% (n = 270); CCRF-Adr cells, JC-1 efflux, flow cytometry; AID 1451; inhibition, % at 6.6 µM;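 active = inhibition of pump activity above 50%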;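 note: 0% = DMSO and 100% = nicardipine full pump inhibition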
# ABCG2 single pt – confirmation of human ABCG2 transporter inhibitors, ABCB1 counter-screen. shares compounds with ABCG2 block. IgMXP3 cells, JC-1 efflux, flow cytometry. inhibition, % at 6.6 µM. actives 6% (n = 270);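 active = inhibition above 50%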;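 note: 0% = DMSO wells and 100% = nicardipine pump inhibitor wells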
# IgMXP3 autofluor – IgMXP3 autofluorescence flag for ABCG2 confirmation. shares compounds with ABCG2 block. IgMXP3 cells, compound autofluorescence 488/530 nm, flow; active compounds read high. fluorescence at 6.6 µM. actives 30% (n = 270). AID 1480;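 active = fluorescence in ABCG2-expressing cells above the plate's control-well mean plus 3 SD, cut at about 15 in these data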;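 note: median cell fluorescence with compound minus that of DMSO-treated control cells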
# CCRF autofluor – CCRF-Adr autofluorescence flag for ABCB1 confirmation | shares compounds with ABCG2 block | CCRF-Adr cells, compound autofluorescence 488/530 nm, flow cytometry; active compounds read high | fluorescence at 6.6 µM | actives 30% (n = 270) | AID 1483;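 active = fluorescence beyond the plate control mean plus 3 SD, with a fluorescence-to-maximum score over 2, cut at about 25 in these data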
# * marks the source's active call; other numbers are inactive results; · = no result given. Compounds with a hit are over-represented: about 1.6% of the library has one in this group of screens.
SMILES,ABCB1 block,ABCG2 block,Diaphorase act,Diaphorase inh,NCF1 inh,HMGR II inh,ABCB1 confirm,ABCG2 single pt,IgMXP3 autofluor,CCRF autofluor
COc1cc(CCC(=O)OCC(=O)Nc2ccc(C(N)=O)cc2)cc(OC)c1OC,1,1,1,5,-7,2,·,·,·,·
COc1cccc(-c2nc(N3CC(C)CC(C)C3)c3ccccc3n2)c1O (stereo unspecified),12,61,0.8,25,-11,-2,72*,46,-1.9,-4.9
O=c1c(OC2OC(CO)C(O)C(O)C2O)c(-c2ccc(O)c(O)c2)oc2cc(O)cc(O)c12 (stereo unspecified),-1,-2,0.4,62*,-9,16*,·,·,·,·
O=C(N/N=C/CCc1ccccc1)c1ccccc1,0,1,0.7,26,-1,3,·,·,·,·
COc1ccc2cc(C(=O)OC(C)C)sc(=O)c2c1OC,2,87*,0.9,15,5,0,1,60*,-1.9,-3.8
CCOC(=O)Nc1ccc(C)cc1NC(=O)OCC,0,1,0.9,9,-13,-3,·,·,·,·
O=C(C1CCCCC1)N1CCCc2ccccc21,1,4,0.8,16,9,1,·,·,·,·
COc1ccc(NC(=O)c2nc[nH]c2C(=O)N2CCN(c3ccccc3)CC2)cc1,·,·,·,·,-1,·,·,·,·,·
Cc1ccc(N(CCCCN2C(=O)c3ccccc3C2=O)C(=O)c2ccc(Cl)s2)cc1,7,67,0.8,18,-9,-6,11,21,-2.2,-4.6
Oc1ccc(C(=S)N2CCN(Cc3ccccc3)CC2)cc1,·,·,·,·,-2,·,·,·,·,·
Cc1cccc(CSc2nc3c(c(-c4cccs4)c2C#N)CN(C)CC3)c1,1,-3,0.4,58*,28,1,·,·,·,·
O=[N+]([O-])c1cccc(N/N=C/c2cccc(O)c2O)c1,-1,1,0.5,52*,-8,-1,·,·,·,·
c1ccc(OCc2nc(-c3ccncc3)no2)cc1,3,111*,0.9,6,-4,-7,1,4,-1.5,-2.2
CCN(CC)c1ccc([N+](=O)[O-])cc1C(=O)N1CCOCC1,0,1,1,4,5,-1,·,·,·,·
COc1cccc(NC(=O)Nc2ccncc2)c1,44*,59,1.1,-13,0,-6,1,29,0.96,5
CCOC(=O)c1cc(-c2ccc(OC(F)F)cc2)nc2nc(SC)[nH]c(=O)c12,1,22,0.7,28,-7,-6,·,·,·,·
O=C(CN1CCN(C2CCCCC2)CC1)Nc1ccc(Br)cc1,0,0,1,2,3,4,·,·,·,·
Cc1cccc(C)c1NC(=O)C(c1cccc([N+](=O)[O-])c1)N(C)C(=O)c1ccccn1 (stereo unspecified),0,0,0.9,15,-7,-6,·,·,·,·
CCN(CC)S(=O)(=O)c1ccc(OC)c(NC(=O)c2cccc(C)c2[N+](=O)[O-])c1,3,88*,0.8,20,-8,4,1,48,4.7,2.9
Cn1nc(C(=O)OCC(=O)N2CCc3ccccc32)c2ccccc2c1=O,1,0,0.9,6,12,0,·,·,·,·
CCOC(=O)N1CCN(/C=C(\C#N)c2nc3ccccc3s2)CC1,64*,87*,0.9,13,-20,4,1,17,-0.99,15
CCCN1C(=O)/C(=C/c2ccc(N3CCCC3)c(C)c2)NC1=S,52*,86*,1,4,-89,-2,-29,-21,107*,137*
CCc1ccc(OCC(=O)N/N=C(\C)c2ccc(OC(F)F)cc2)cc1,4,104*,0.9,5,-3,-4,-9,17,15*,12
O=C(Nc1ccc2oc(=O)ccc2c1)c1cc2ccccc2o1,0,-1,0.9,8,32*,-3,·,·,·,·
CC(=O)Nc1ccc(S(=O)(=O)N2CCOCC2)cc1,0,1,1.1,-6,-7,-1,·,·,·,·
O=C(CCN1C(=O)/C(=C/c2cccs2)SC1=S)Nc1ccccn1,0,3,1,-1,-124,-4,·,·,·,·
COc1ccc(C(=O)NCCC2=CCCCC2)cc1OC,0,2,1.1,-14,-11,-5,·,·,·,·
COc1ccc2c(c1)CCC1C2=NN(/C(C)=C\C(C)=O)C1c1ccc(F)cc1 (stereo unspecified),1,4,0.8,16,-22,-4,·,·,·,·

# Screening data: PubChem, several laboratories
